Experiment [1] relates to HCT-116 cells. The experiment can be described thus: Clonogenic assay, HCT-116 colony formation. The format is cell-based, human. Particulars: 24 h exposure, second group, printed as HCT-116; for colony formation: 10 μM. An outline of the steps: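 HCT-116 cells (RPMI 1640, 10% FBS, 1% glutamine) were seeded at 400 per well in 6-well plates and left to attach for 24 h. They were given test compound at 5 or 10 μM for 24 h, with medium alone as control. Cells were then washed with cold PBS and grown in fresh medium at 37 °C until control colonies reached ≥50 cells. Colonies were methanol-fixed, stained with 0.05% methylene blue and counted. Survival fraction is % of control, from five independent trials (n = 2 each).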

The test system of experiment [2] is HCT-116 colorectal carcinoma cells. The experiment can be described thus: MTT cell viability assay, HCT-116. The format is cell-based, human. Conditions: for Selectivity indices (SI), HCT-116: HCT-116 versus MRC-5 fibroblasts; for GI50: Homo sapiens, HCT-116, 72 h, read-out: GI50 values (M) mean ± SD, HCT-116. The essentials: (§1)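 Cells were seeded at 3 × 10^3 per well and grown for 24 h at 37 °C/5% CO2. A T0 plate was read at dosing and the others after 72 h. MTT (5 mg mL−1 in PBS) was added for 2.5 h, formazan dissolved in DMSO, and absorbance read at 550 nm. GI50 was interpolated, in triplicate. SI compares MRC-5 with cancer-line activity.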

For a further experiment, the system named is MRC-5 fibroblasts. Description: MTT cell viability assay, MRC-5 normal fibroblasts. Conditions: for GI50: Homo sapiens, MRC5, 72 h, read-out: GI50 values (M) mean ± SD, MRC-5; for more active against the carcinoma cell lines than MRC-5: selectivity over MRC-5. The format is cell-based, human. An outline of the steps: as §1
The test system of experiment [3] is MCF-7 breast cancer cells. The experiment can be described thus: MTT cell viability assay, MCF-7. The format is cell-based, human. Conditions: for GI50: Homo sapiens, MCF7, 72 h, read-out: GI50 values (M) mean ± SD, MCF-7; for Selectivity indices (SI), MCF-7: MCF-7 versus MRC-5 fibroblasts. An outline of the steps: as §1
The subject of experiment [4] is MCF-7 cells. The experiment can be described thus: Cell count assay, MCF-7. The format is cell-based. Conditions: Homo sapiens, MCF7, 72 h, read-out: growth inhibition, cell count. An outline of the steps: (§2)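 Cancer lines were grown in RPMI 1640 with 10% FBS and 1% glutamine at 37 °C/5% CO2, at ≤30 passages. Cells were seeded at 2 × 10^4 per well in 6-well plates and exposed to test compound at 5 or 10 μM for 72 h. Cells were counted by haemocytometer and expressed as % of control (mean ± SD), from 2 independent experiments in triplicate.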

A further experiment deals with ERK1/2. Description: Preliminary ERK1/2 inhibition experiments.
The test system of a further experiment is PARP-1 in HCT-116 cells. Description: Western blot of whole and cleaved PARP, HCT-116. The format is cell-based, human. Particulars: HCT-116, 5 and 10 μM, 24 h. The essentials:
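HCT-116 cells were seeded at 1–2 × 10^6 per dish, attached for 24 h, then exposed to test compound at 5 or 10 μM for 24 h. Lysate protein was measured by Bradford assay, and 50 μg per sample was run on SDS-PAGE and blotted to nitrocellulose. Blots were probed for PARP-1, with GAPDH as loading control, and quantified by densitometry. Data are mean ± SD of three independent experiments, analysed by ANOVA with Dunnett's test.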

Experiment [5] concerns HCT-116 cells. Description: Cell cycle assay. The format is cell-based, human. Particulars: HCT-116, 5 and 10 μM, 24 h. The essentials: (§3)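 Cells were seeded in 10 cm dishes at 7 × 10^5 (control, 24 h) or 4 × 10^5 (48 and 72 h) per dish and left 24 h at 37 °C. They were then treated with test compound at 5 or 10 μM for 24 h. Floating and trypsinised cells were pooled, PBS-washed, held in cold hypotonic fluorochrome solution overnight at 4 °C in the dark, and analysed by flow cytometry (three internal repeats).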

In experiment [6] the test system is caspases 3 and 7 in MCF-7 cells. Description: Caspase-3/7 activity assay, MCF-7. The format is cell-based, human. Conditions: MCF-7, 5 and 10 μM, 72 h. An outline of the steps: (§4)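 Cells kept in log growth (passaged twice weekly, 37 °C/5% CO2, ≤30 passages) were seeded at 3 × 10^3 per well in opaque white 96-well plates and allowed 24 h at 37 °C. Test compound was added at 5 and 10 μM from fresh 10 mM DMSO stocks for 72 h. Homogeneous caspase-3/7 reagent was added and mixed at 300–500 rpm for 30 s. After 30 min at room temperature, fluorescence was read at 499 nm and 521 nm. Experiments were run in triplicate and reported as mean ± SD.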

Experiment [7] concerns MCF-7 cells. The experiment can be described thus: Cell cycle assay. Particulars: 24 h; for accumulation of events in G2/M phase: control 11%. The format is cell-based, human. The essentials:
as §3

For experiment [8], the system named is caspases 3 and 7 in HCT-116 cells. Description: Caspase-3/7 activity assay, HCT-116. The format is cell-based, human. Conditions: HCT-116, 5 and 10 μM, 72 h. The essentials: as §4
The test system of experiment [9] is HCT-116 cells. The experiment can be described thus: Cell count assay, HCT-116. Conditions: Homo sapiens, HCT-116, 72 h, read-out: growth inhibition, cell count. The format is cell-based. An outline of the steps:
as §2

Take `N#Cc1ccc(-c2csc(NN=Cc3ccccc3F)n2)cc1` [Compound 3a, 2-(2-(2-Fluorobenzylidene)hydrazinyl)-4-(4-cyanophenyl) thiazole]: the colony formation result in the experiment with HCT-116 cells [1] is given as “completely prevented colony formation”.

Consider `Cc1ccc(C=NNc2nc(-c3ccc(C#N)cc3)cs2)cc1C` [Compound 3t, 2-(2-(3,4-Dimethylbenzylidene)hydrazinyl)-4-(4-cyanophenyl) thiazole], for which, in experiment [2], the “Selectivity indices (SI), HCT-116” value was determined as 2 and the GI50 amounted to 6.5e-06 ± 2.6e-06 M. Also, in the experiment with MRC-5 fibroblasts, the GI50 stood at 1.32e-05 ± 3e-07 M. In [3], the GI50 was 4.5e-06 ± 1.4e-06 M and the “Selectivity indices (SI), MCF-7” value worked out at 2.9. Moreover, the colony formation result in the experiment with HCT-116 cells [1] is recorded as “completely prevented colony formation”.

Regarding `N#Cc1ccc(-c2csc(NN=Cc3c(F)c(F)c(F)c(F)c3F)n2)cc1` [3a′, 2-(2-((Pentafluorophenyl)methylene)hydrazinyl)-4-(4-cyanophenyl) thiazole], in experiment [2], the “Selectivity indices (SI), HCT-116” value is recorded as 2.8 and the GI50 came out at 4.2e-06 ± 1e-06 M. In addition, the GI50 in the experiment on MRC-5 fibroblasts stood at 1.16e-05 ± 6e-07 M. For the same compound, in experiment [3], the GI50 turned out to be 1.7e-06 ± 3e-07 M and the “Selectivity indices (SI), MCF-7” value was found to be 6.8. In the experiment with MCF-7 cells [4], the inhibition at 10 µM was in the range of 90 to 95%. Further, in the experiment with HCT-116 cells [1], the colony formation result is on record as “completely prevented colony formation”.

`Cc1cccc(C=NNc2nc(-c3ccc(C#N)cc3)cs2)c1O` [Compound 3f, 2-(2-(2-Hydroxy-3-methylbenzylidene) hydrazinyl)-4-(4-cyanophenyl) thiazole]: in experiment [2], the “Selectivity indices (SI), HCT-116” value is recorded as 10.8 and the GI50 is 1.6e-06 ± 1e-07 M. Moreover, the ERK1/2 inhibition entry with ERK1/2 is “showed ERK1/2 inhibition”. In the experiment on PARP-1 in HCT-116 cells, the PARP-1 cleavage entry is on record as “induces concentration-dependent PARP-1 cleavage” and the “whole PARP expression” value was “down-regulation of whole PARP”. Also, in the experiment with MRC-5 fibroblasts, the GI50 was 1.73e-05 ± 7e-07 M and the “more active against the carcinoma cell lines than MRC-5” value was over 10 ×. In addition, the “SI over MRC-5 fibroblasts” value with MRC-5 fibroblasts (cancer cell line not given) is reported as over 10. Moreover, in the experiment with HCT-116 cells [5], the Pre-G1 events was 5–8%. In experiment [3], the GI50 stood at 1e-06 ± 4e-07 M and the “Selectivity indices (SI), MCF-7” value is recorded as 17.3. For the same compound, in the experiment with MCF-7 cells [4], the inhibition at 5 µM was in the range of 55 to 60% and the inhibition at 10 µM came to 100%. Further, in the experiment with HCT-116 cells [1] (5 μM), the “inhibition of colony formation” value is “completely inhibiting colony formation”. Moreover, the colony formation result with HCT-116 cells [1] is recorded as “completely inhibiting colony formation”. In [6], the “caspase 3 and 7 activation” value is “Significant dose-dependent caspase activation”. Besides, the “accumulation of events in G2/M phase” value in the experiment with MCF-7 cells [7] (MCF-7, 5 μM) was found to be 23%. For the same compound, the “accumulation of events in G2/M phase” value in the experiment with MCF-7 cells [7] (MCF-7, 10 μM) came to 28%. The pre-G1 cell populations entry in the experiment with MCF-7 cells [7] (MCF-7, 5 and 10 μM) is given as “negligible”. Besides, the “caspase 3 and 7 activation” value in [8] is recorded as “Significant dose-dependent caspase activation”.

In the case of `N#Cc1ccc(-c2csc(NN=Cc3cc(Br)ccc3O)n2)cc1` [Compound 3h, 2-(2-(5-Bromo-2-hydroxybenzylidene) hydrazinyl)-4-(4-cyanophenyl) thiazole], in [2], the “Selectivity indices (SI), HCT-116” value is on record as 3.6 and the GI50 worked out at 4.4e-06 ± 3e-07 M. Further, the GI50 in the experiment on MRC-5 fibroblasts is 1.58e-05 ± 2e-07 M. Further, in experiment [3], the GI50 amounted to 7e-06 ± 3e-07 M and the “Selectivity indices (SI), MCF-7” value was 2.3. Further, the inhibition at 10 µM with MCF-7 cells [4] is 65 to 70%.

In the case of `N#Cc1ccc(-c2csc(NN=Cc3c(Cl)cccc3Cl)n2)cc1` [Compound 3n, 2-(2-(2,6-Dichlorobenzylidene)hydrazinyl)-4-(4-cyanophenyl) thiazole], in [2], the “Selectivity indices (SI), HCT-116” value turned out to be 11 and the 50% growth inhibitory concentration (GI50) amounted to 1.1e-06 ± 5e-07 M. In addition, the GI50 in the experiment on MRC-5 fibroblasts was 1.21e-05 ± 4e-07 M. Moreover, in experiment [3], the GI50 amounted to 2.54e-05 ± 1.6e-06 M and the “Selectivity indices (SI), MCF-7” value came to 0.5. Moreover, in the experiment with HCT-116 cells [9], the inhibition at 5 µM lay in the range of 50 to 55% and the inhibition at 10 µM was found to be 100%.

In the case of `N#Cc1ccc(-c2csc(NN=Cc3cc(F)cc(C(F)(F)F)c3)n2)cc1` [Compound 3q, 2-(2-(3-Fluoro-5-(trifluoromethyl)benzylidene) hydrazinyl)-4-(4-cyanophenyl) thiazole], in [2], the “Selectivity indices (SI), HCT-116” value was determined as 4.1 and the GI50 came out at 2.2e-06 ± 1e-07 M. For the same compound, in the experiment with MRC-5 fibroblasts, the GI50 came out at 9e-06 ± 1e-07 M. Further, in experiment [3], the GI50 was 2.6e-06 ± 1e-07 M and the “Selectivity indices (SI), MCF-7” value is listed as 3.5. Further, the colony formation result with HCT-116 cells [1] is “completely prevented colony formation”.

Consider `N#Cc1ccc(-c2csc(NN=Cc3sccc3Br)n2)cc1` [3b′, 2-(2-((3-Bromothiophen-2-yl)methylene)hydrazinyl)-4-(4-cyanophenyl) thiazole], for which, in experiment [2], the “Selectivity indices (SI), HCT-116” value is listed as 12.2 and the GI50 worked out at 1.6e-06 ± 2e-07 M. Also, in the experiment on MRC-5 fibroblasts, the GI50 was determined as 1.95e-05 ± 3e-07 M and the “more active against the carcinoma cell lines than MRC-5” value is on record as over 5 ×. Also, in experiment [3], the GI50 stood at 3.9e-06 ± 5e-07 M and the “Selectivity indices (SI), MCF-7” value is 5. Further, in the experiment on HCT-116 cells [9], the inhibition at 5 µM lay within 50 to 55% and the inhibition at 10 µM is 90 to 95%. For the same compound, the colony formation entry with HCT-116 cells [1] is “completely prevented colony formation”. The “caspase 3 and 7 activation” value in experiment [6] is “Significant dose-dependent caspase activation”. For the same compound, in experiment [8], the “caspase 3 and 7 activation” value is reported as “Significant dose-dependent caspase activation”.

These data come from publication PMC9704493 (RSC Advances, 2022).
